From PubChem BioAssay
Yeast lifespan up – compounds extending yeast replicative lifespan, primary screen, S. cerevisiae, OD615; S. cerevisiae growth with nicotinamide; deaD strain in restrictive glucose medium; inhibition of the nicotinamide effect, % at 10 µM; 0.68% of 130,000 active; AID 775, 2007;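 active = inhibition above a set limit, placed 3 SD over the median of all compounds, cut at about 26% in these data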;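 note: 0% = nicotinamide-treated wells and 100% = cells grown without nicotinamide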
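assay system = DeaD-strain S. cerevisiae | buffer or medium = restrictive glucose medium | reagent = 1.5 mM nicotinamide | compound = 10 µM single point, 0.25% DMSO | incubation = 48 h compound exposure at 30 °C, humidified | signal = OD615 measurement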
WT yeast gro inh – growth inhibition of WT strain, primary screen, mitochondrial fusion inhibitor project, WT and mutant strains, chemical genetic; AID 1362, 2008; mitochondrial fusion phenotypic screen; inhibition, % at 10 µM; 2.1% of 190,000 active; in the data active = inhibition above about 58%; tested in S. cerevisiae
Yeast growth inh – growth inhibitors of yeast BB579 in restrictive medium, primary screen, yeast lifespan-shortening project, S. cerevisiae | OD615, 48 h | inhibition, % at 10 µM | 0.51% of 140,000 active;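 active = inhibition above a set limit, 3 SD over the mean compound inhibition, cut at about 44% in these data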
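Test system: DeaD yeast strain BB579 / Buffer or medium: restrictive glucose-based CSMM-D medium / Doses: single 10 µM dose / Schedule: 4 h cell preincubation, 48 h compound exposure, 30 °C humidified / Technique: culture absorbance at 615 nm / Controls: amphotericin B positive control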
RAM inhibit – inhibitors of the yeast RAM network, primary screen, dse1pr::URA3 reporter, 5-FOA selection; 1.8% of 190,000 active; AID 868, 2007; inhibition, % at 50 µM; S. cerevisiae dse1pr::URA3 reporter, 5-FOA growth OD615, 2 d; analog-sensitive cbk1-as2 kinase mutant strain;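 active = inhibition above a set limit, 3 SD over mean compound inhibition, cut at about 8.4% in these data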;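 note: 0% = DMSO-only wells with no growth and 100% = 10 µM 1-NA-PP1 full growth; inhibition rescues growth on 5-FOA so higher OD means more RAM inhibition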
Cl transport mod – KCC2 cotransporter modulators, thallium flux, primary screen, cell-based, HEK293 KCC2, FluoZin-2 fluorescence, MLSMR | KCC2 cells, thallium flux FluoZin-2 fluorescence | B-score of Tl+ flux slope (higher = more flux/activation; lower = inhibition) at 10 µM | Solute carrier family 12 member 5 (Homo sapiens), Q9H2X9 | AID 1456, 2008 | 2.2% of 190,000 active;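 active = thallium flux slope and its plate-corrected score both differing from the plate sample mean at a set confidence after two filtering rounds, in either direction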;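 note: slope of fluorescence scaled to starting intensity during 10 to 20 s after thallium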
Target sequence (Q9H2X9 whole entry, looked up): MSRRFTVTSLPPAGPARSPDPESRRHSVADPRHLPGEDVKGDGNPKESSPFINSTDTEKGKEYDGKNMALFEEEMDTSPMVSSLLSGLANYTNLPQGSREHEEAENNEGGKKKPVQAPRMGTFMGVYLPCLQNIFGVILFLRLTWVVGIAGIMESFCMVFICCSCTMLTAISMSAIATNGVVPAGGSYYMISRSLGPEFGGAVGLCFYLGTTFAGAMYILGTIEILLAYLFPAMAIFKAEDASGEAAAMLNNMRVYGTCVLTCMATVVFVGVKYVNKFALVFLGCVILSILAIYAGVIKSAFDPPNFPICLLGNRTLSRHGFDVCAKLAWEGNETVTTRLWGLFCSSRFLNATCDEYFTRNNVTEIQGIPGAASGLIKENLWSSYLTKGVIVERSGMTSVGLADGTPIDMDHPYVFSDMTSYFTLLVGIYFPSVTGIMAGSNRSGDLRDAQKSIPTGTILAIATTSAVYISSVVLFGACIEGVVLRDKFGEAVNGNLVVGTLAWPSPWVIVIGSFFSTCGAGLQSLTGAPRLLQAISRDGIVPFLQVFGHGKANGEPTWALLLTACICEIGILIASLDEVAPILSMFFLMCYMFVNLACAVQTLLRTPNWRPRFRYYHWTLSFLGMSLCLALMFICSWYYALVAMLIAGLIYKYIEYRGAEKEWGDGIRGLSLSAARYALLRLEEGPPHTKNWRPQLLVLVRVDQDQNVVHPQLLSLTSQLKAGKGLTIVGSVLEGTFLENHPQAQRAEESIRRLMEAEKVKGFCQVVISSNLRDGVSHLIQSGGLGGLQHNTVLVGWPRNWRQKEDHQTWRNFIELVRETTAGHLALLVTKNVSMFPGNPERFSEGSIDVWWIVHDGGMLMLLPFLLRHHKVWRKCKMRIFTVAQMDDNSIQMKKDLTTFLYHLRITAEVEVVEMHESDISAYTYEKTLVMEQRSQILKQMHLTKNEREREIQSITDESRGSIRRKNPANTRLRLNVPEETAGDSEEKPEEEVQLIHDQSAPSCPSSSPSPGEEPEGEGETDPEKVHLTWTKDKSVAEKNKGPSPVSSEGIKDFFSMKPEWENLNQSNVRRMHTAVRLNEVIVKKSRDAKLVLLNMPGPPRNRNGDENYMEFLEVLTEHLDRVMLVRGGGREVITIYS
RAM efflux-def – 5-FOA growth of efflux-deficient control yeast, dose response, counter-screen for RAM network inhibitor project, S. cerevisiae, OD615; AID 1305, 2008; shares compounds with RAM inhibit; max inhibition, %; 1,200 tested, under 10 active; S. cerevisiae efflux-deficient reporter strain, 5-FOA growth OD615, 2 days; call rule not given here;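 note: plate controls were vehicle for no effect and reference inhibitor for full effect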
Starred values were filed as active, the others as inactive. Shown are actives, neighbours in structure and some others; about 5.5% of the full set was active somewhere.

How did CCOC(=O)c1ccc(NC(=O)COC)cc1 do in these assays?
Yeast lifespan up: -16; WT yeast gro inh: -11; Yeast growth inh: -35; RAM inhibit: 2

What do the screens show for `CCOc1cc(NS(=O)(=O)c2ccc(NC(C)=O)cc2)c(OCC)cc1NC(=O)c1cccs1`?
Yeast lifespan up: 3; WT yeast gro inh: -4; Yeast growth inh: -1; RAM inhibit: 6; Cl transport mod: -0.19

What do the screens show for `O=C(NCc1ccco1)C1CCCCC1`?
WT yeast gro inh: -3; RAM inhibit: 1; Cl transport mod: -0.31

How did Cc1ccc(S(=O)(=O)Oc2ccccc2/C=N/Nc2ccc(C(=O)O)cc2)cc1 do in these assays?
Cl transport mod: -0.71

Results for O=C(/C=C/c1ccc2c(c1)OCO2)NCCSCc1ccc(Cl)cc1Cl ?
Yeast lifespan up: -9; WT yeast gro inh: 46; Yeast growth inh: -27; RAM inhibit: 12*; Cl transport mod: -0.23; RAM efflux-def: 3

How did O=C(CCc1ccc(CCC(=O)c2cccs2)s1)c1cccs1 do in these assays?
Yeast lifespan up: -11; WT yeast gro inh: -27; Yeast growth inh: -30; RAM inhibit: 17*; Cl transport mod: -0.013; RAM efflux-def: 4

What do the screens show for `COc1ccc(CCN2C(=O)/C(=C\c3ccco3)SC2=S)cc1OC`?
WT yeast gro inh: 2; RAM inhibit: 12*; Cl transport mod: 0.7; RAM efflux-def: 3

How did Fc1ccc(N2CCN(c3nc(-c4ccco4)cc(C(F)(F)F)n3)CC2)cc1 do in these assays?
Yeast lifespan up: -7; WT yeast gro inh: 8; Yeast growth inh: -44; RAM inhibit: 14*; RAM efflux-def: 4

What do the screens show for `CC1(C)CC(=O)C2=C(C1)c1c(ccc3ccccc13)NC2c1ccco1` (configuration not stated)?
Yeast lifespan up: -9; WT yeast gro inh: 14; Yeast growth inh: -8; RAM inhibit: 16*; Cl transport mod: -1; RAM efflux-def: 2

Results for COc1ccc(C2=NN(S(C)(=O)=O)C(c3cccs3)C2)cc1OC (configuration not stated) ?
WT yeast gro inh: -16; RAM inhibit: 4; Cl transport mod: -0.51

What do the screens show for `CCOC(=O)c1ccc(NC(=O)CN2C(=O)CSCC2=O)cc1`?
Yeast lifespan up: 4; WT yeast gro inh: -29; Yeast growth inh: -14; RAM inhibit: 2; Cl transport mod: -0.17

How did COc1ccc(-c2noc(CCC(=O)Nc3cccc(C)c3)n2)cc1 do in these assays?
Yeast lifespan up: -3; WT yeast gro inh: 10; Yeast growth inh: -22; RAM inhibit: 0

What do the screens show for `CC1CCc2c(sc3nc(CN4CCOCC4)nc(NS(=O)(=O)c4cccc([N+](=O)[O-])c4)c23)C1` (configuration not stated)?
Yeast lifespan up: -20; WT yeast gro inh: -7; Yeast growth inh: -44; RAM inhibit: 2; Cl transport mod: 0.023

What do the screens show for `CC(=O)OCCCNc1cc(Sc2ccc(Cl)cc2)c2nonc2c1[N+](=O)[O-]`?
Yeast lifespan up: 12; WT yeast gro inh: -14; Yeast growth inh: -32; RAM inhibit: 12*; Cl transport mod: -0.24; RAM efflux-def: 2

Results for COc1ccc(CCNC(=O)c2ccc(Cl)c(S(=O)(=O)N(C)c3ccccc3)c2)cc1 ?
Yeast lifespan up: 5; WT yeast gro inh: 11; Yeast growth inh: -31; RAM inhibit: 17*; Cl transport mod: -1.3; RAM efflux-def: 3

How did O=C(/C=C/c1cccc([N+](=O)[O-])c1)NCCSCc1ccc(Cl)cc1Cl do in these assays?
Yeast lifespan up: 3; WT yeast gro inh: 21; Yeast growth inh: -45; RAM inhibit: 12*; Cl transport mod: -1.4; RAM efflux-def: 3

Results for C[C@]12CC[C@@H]3c4ccc(O)cc4CC[C@H]3[C@@H]1C[C@@H](O)[C@@H]2O ?
Yeast lifespan up: 3; WT yeast gro inh: -6; Yeast growth inh: -28; RAM inhibit: 1; Cl transport mod: 0

What do the screens show for `CC(=O)C(N=Nc1ccccc1)(Sc1nnc(-c2ccccc2)n1-c1ccccc1)C(C)=O`?
Yeast lifespan up: 16; WT yeast gro inh: 79*; Yeast growth inh: -72; RAM inhibit: 12*; Cl transport mod: -1.2; RAM efflux-def: 3

How did CCNC(=O)NC(=O)COC(=O)CCCc1nc2ccccc2s1 do in these assays?
WT yeast gro inh: 1; RAM inhibit: 5; Cl transport mod: -0.13

Results for CCN1CCN(c2nc(-c3ccccc3)nc3ccccc23)CC1 ?
Yeast lifespan up: 2; WT yeast gro inh: -10; Yeast growth inh: -17; RAM inhibit: 0; Cl transport mod: 1.5

What do the screens show for `Cc1cc(C)c(NC(=O)/C(=C/c2ccccc2)c2ccccc2)c(C)c1`?
Yeast lifespan up: 59; WT yeast gro inh: 15; Yeast growth inh: -4; RAM inhibit: 13*; Cl transport mod: -3.5; RAM efflux-def: 3

How did CCOC(=O)C1CN(S(=O)(=O)c2cccc(C(F)(F)F)c2)c2cc(CC(=O)OC)ccc2O1 (configuration not stated) do in these assays?
Yeast lifespan up: -5; WT yeast gro inh: 5; Yeast growth inh: -34; RAM inhibit: 16*; Cl transport mod: -0.081; RAM efflux-def: 2

Results for O=[N+]([O-])c1ccc(N2CCN(CCO)CC2)cc1Sc1nc2ccccc2[nH]1 ?
Yeast lifespan up: -7; WT yeast gro inh: -16; Yeast growth inh: -5; RAM inhibit: 0; Cl transport mod: 0.13

How did N#C/C(=C\c1cn(CCOc2ccccc2)c2ccccc12)C(=O)NCC1CCCO1 (configuration not stated) do in these assays?
Yeast lifespan up: -14; WT yeast gro inh: -4; Yeast growth inh: -47; RAM inhibit: 16*; Cl transport mod: 0.46; RAM efflux-def: 3

What do the screens show for `COc1ccccc1Nc1nc2ccc(C)cc2cc1C#N`?
Yeast lifespan up: 3; WT yeast gro inh: 3; Yeast growth inh: -55; RAM inhibit: 5; Cl transport mod: 0.7

Results for CCn1c2ccccc2c2cc(NC(=O)c3cc(OC)c(OC)c(OC)c3)ccc21 ?
Yeast lifespan up: -21; WT yeast gro inh: 16; Yeast growth inh: -11; RAM inhibit: 12*; Cl transport mod: 0.71; RAM efflux-def: 4

Results for O=C(NC(=S)Nc1cccc(Cl)c1N1CCOCC1)c1cccs1 ?
WT yeast gro inh: 15; RAM inhibit: 3; Cl transport mod: 3.5

Results for O=C(c1cccc(S(=O)(=O)Nc2ccccc2F)c1)N1CCN(c2ccccc2F)CC1 ?
WT yeast gro inh: -10; RAM inhibit: 1; Cl transport mod: -0.73
